Values after ≈ are worked out from the molar mass of the structure shown.

Among the data in ChEMBL document CHEMBL4699633, “Total Syntheses of Prenylated Isoflavones from Erythrina sacleuxii and Their Antibacterial Activity: 5-Deoxy-3'-prenylbiochanin A and Erysubin F” (J Nat Prod, 2020) are MIC and IC50 values, retold here.

The subject of one test is Listeria monocytogenes. The test can be described thus: Antibacterial activity against Listeria monocytogenes assessed as reduction in microbial growth measured every 5 mins for 24 hrs. It counts as functional.
Test [1] relates to Plasmodium falciparum. The test can be described thus: Antiplasmodial activity against chloroquine-resistant Plasmodium falciparum W2 by [3H]-hypoxanthine incorporation assay. Format: functional, organism-based.
For test [2], the system named is Plasmodium falciparum. Briefly: Antiplasmodial activity against chloroquine-sensitive Plasmodium falciparum D6 by [3H]-hypoxanthine incorporation assay. Format: functional, organism-based.
In test [3] the test system is Staphylococcus aureus. Briefly: Antibacterial activity against methicilin-resistant Staphylococcus aureus ATCC 43300 assessed as reduction in microbial growth after 18 hrs by agar dilution method. It counts as functional. The essentials:
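MRSA ATCC 43300 tested by standardized agar dilution. Compounds dissolved in DMSO and 2-fold serially diluted in solvent, then added to Mueller Hinton agar at 1% v/v DMSO final. Inoculum from overnight culture, photometrically adjusted. Plates incubated aerobically at 37 °C for 18 h. Vancomycin served as positive control. DMSO-only (1% v/v) plates served as negative control. Read-out was MIC.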
On the technique in general: In agar dilution the substance is mixed into plates at graded concentrations.

For test [4], the system named is Salmonella enterica subsp. enterica. The test can be described thus: Antibacterial activity against Salmonella enterica subsp.enterica NCTC 13349 assessed as reduction in microbial growth after 18 hrs by agar dilution method. Format: functional. In a few lines: (§1)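 Agar dilution on Mueller Hinton agar; compounds dissolved in DMSO, 2-fold serial dilutions in solvent added to agar (DMSO 1% v/v final). Inocula from overnight cultures, adjusted photometrically. Plates incubated aerobically at 37 °C for 18 h. Vancomycin or ampicillin as positive controls, DMSO-only plates as negative controls.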

Another test has as its system Escherichia coli. Briefly: Antibacterial activity against Escherichia coli ATCC 25922 assessed as reduction in microbial growth after 18 hrs by agar dilution method. It counts as functional. The essentials:
as §1

Another test has as its system Candida albicans. The test can be described thus: Antifungal activity against Candida albicans ATCC 90028 assessed as reduction in microbial growth after 48 hrs by agar dilution method. Format: functional. In a few lines:
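Agar dilution in yeast extract peptone dextrose (YPD) agar; compounds in DMSO, 2-fold serial dilutions added to medium (DMSO 1% v/v final). Inoculum from overnight culture, adjusted photometrically. Plates incubated at 30 °C for 48 h. Amphotericin B as positive control, DMSO-only plates as negative control.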

The subject of test [5] is Staphylococcus aureus. Briefly: Antibacterial activity against methicillin-resistant Staphylococcus aureus assessed as reduction in microbial growth after 24 hrs by two-fold serial dilution method. It counts as functional.
The test system of test [6] is Mycobacterium tuberculosis. Briefly: Antimycobacterial activity against Mycobacterium tuberculosis. It counts as functional.

Usually MIC stands for the least concentration at which growth counts as inhibited. Take `CC(C)=CCc1c(O)cc2occ(-c3ccc(O)cc3)c(=O)c2c1O` [WIGHTEONE]: the MIC in the test with Listeria monocytogenes stood at 29.6 µM.

The term IC50 denotes the concentration that gives 50% inhibition. Read a low IC50 as inhibition by little substance. Take `COc1ccc(-c2coc3cc(O)ccc3c2=O)cc1CC=C(C)C`: the IC50 in the test on Plasmodium falciparum [1] and with Plasmodium falciparum [2] was 20 µM in each case. Further, the MIC in the test on Staphylococcus aureus [3] is over 155 µM; in [4] it was over 190 µM; in the test on Escherichia coli it was over 95.1 µM; in the test on Candida albicans, over 95.1 µM.

Consider `CN[C@H](CC(C)C)C(=O)N[C@H]1C(=O)N[C@@H](CC(N)=O)C(=O)N[C@H]2C(=O)N[C@H]3C(=O)N[C@H](C(=O)N[C@H](C(=O)O)c4cc(O)cc(O)c4-c4cc3ccc4O)[C@H](O)c3ccc(c(Cl)c3)Oc3cc2cc(c3O[C@@H]2O[C@H](CO)[C@@H](O)[C@H](O)[C@H]2O[C@H]2C[C@](C)(N)[C@H](O)[C@H](C)O2)Oc2ccc(cc2Cl)[C@H]1O` [VANCOMYCIN], for which, in the test on Staphylococcus aureus [3], the MIC was found to be 0.5 µM.

In the case of `CC(C)=CCc1cc(-c2coc3cc(O)cc(O)c3c2=O)ccc1O` [CORYLIN], in the test on Listeria monocytogenes, the MIC worked out at 59.1 µM.

Take `CC(C)=CCc1c(O)cc(O)c2c(=O)c(-c3ccc(O)cc3)coc12`: the MIC in the test with Listeria monocytogenes was over 148 µM.

With `CC1(C)S[C@@H]2[C@H](NC(=O)[C@H](N)c3ccccc3)C(=O)N2[C@H]1C(=O)O` [AMPICILLIN], the MIC (in test [4]; with Escherichia coli) was 11.4 µM throughout.

For `CC(C)=CCc1cc(-c2coc3c(CC=C(C)C)c(O)ccc3c2=O)ccc1O` [ERYSUBIN F], the MIC is 256 µM in the test with Staphylococcus aureus [5]; 32 µM (≈ 12.5 µg/mL) in test [6]; 15.4 µM in the test with Staphylococcus aureus [3]; over 82 µM in test [4]; over 82 µM in the test on Escherichia coli; over 82 µM in the test with Candida albicans.

Turning to `C[C@@H]1[C@H](O)[C@@H](C)/C=C/C=C/C=C/C=C/C=C/C=C/C=C/[C@H](O[C@@H]2O[C@H](C)[C@@H](O)[C@H](N)[C@@H]2O)C[C@@H]2O[C@](O)(C[C@@H](O)C[C@@H](O)[C@H](O)CC[C@@H](O)C[C@@H](O)CC(=O)O[C@H]1C)C[C@H](O)[C@H]2C(=O)O` [AMPHOTERICIN B], the MIC with Candida albicans was 0.5 µM.

On to `CC(C)=CCc1cc(-c2cc(=O)c3ccc(O)c(CC=C(C)C)c3o2)ccc1O`, for which the MIC was 20.5 µM in the test with Staphylococcus aureus [3], over 82 µM in [4], over 82 µM in the test on Escherichia coli and over 82 µM in the test on Candida albicans.
